{"data": "Published values gathered from unrelated publications"}
{"Structure (SMILES)": "C[C@@H](O)[C@H]1C(=O)N2C(C(=O)O)=C(S[C@@H]3CN[C@H](C(=O)N(C)C)C3)[C@H](C)[C@H]12", "tested on": "Escherichia coli", "assay": "microbial growth", "test system": "ATCCBAA2452", "setting": "drug-resistant strain", "endpoint": "MIC", "value": "> 8 µg/mL"}
{"Structure (SMILES)": "Cc1sc2c(c1C)C(c1ccc(Cl)cc1)=N[C@H](CC(=O)OC(C)(C)C)c1nnc(C)n1-2", "tested on": "HBL1", "assay": "cell growth or viability, ATP luminescence", "setting": "1 µM, 5 days", "endpoint": "viability", "value": "110%"}
{"Structure (SMILES)": "C[C@@H](N)[C@H](O)CCCCCCCC(=O)CCCCCCCCCCCCCC[C@@H](O[C@@H]1O[C@H](CO)[C@H](O)[C@H](O)[C@H]1O)[C@@H](C)N", "tested on": "Escherichia coli", "assay": "microbial growth, resazurin", "test system": "ATCC10536", "setting": "50 µM", "endpoint": "inhibition", "value": "100%"}
{"Structure (SMILES)": "NC[C@H]1OB(O)c2c(OCCCO)cccc21", "tested on": "Escherichia coli", "assay": "microbial growth", "test system": "ATCC25922", "setting": "16 h", "endpoint": "MIC", "value": "1.56 µM"}
{"Structure (SMILES)": "N.N.[Cl][Pt][Cl]", "tested on": "BEAS-2B", "assay": "cell growth or viability, MTT", "setting": "24 h", "endpoint": "IC50", "value": "> 100 µM"}
{"Structure (SMILES)": "C[C@H]1COc2c(N3CCN(C)CC3)c(F)cc3c(=O)c(C(=O)O)cn1c23", "tested on": "Escherichia coli", "assay": "microbial growth", "test system": "ATCCBAA2452", "setting": "drug-resistant strain", "endpoint": "MIC", "value": "≤ 0.03 µg/mL"}
{"Structure (SMILES)": "CC(=O)NC[C@H]1CN(c2ccc(N3CCOCC3)c(F)c2)C(=O)O1", "tested on": "Staphylococcus aureus", "assay": "microbial growth, broth dilution", "test system": "ATCC43300 MRSA", "endpoint": "MIC", "value": "2.3 µg/mL"}
{"Structure (SMILES)": "CCn1cc(C(=O)O)c(=O)c2cc(F)c(N3CCNCC3)cc21", "tested on": "Escherichia coli", "assay": "microbial killing", "test system": "ATCC 8739, ATCC8739", "endpoint": "MBC", "value": "0.25 µM"}
{"Structure (SMILES)": "N.N.[Cl][Pt][Cl]", "tested on": "HBL1", "assay": "cell growth or viability, ATP luminescence", "setting": "10 µM, 72 h", "endpoint": "inhibition", "value": "100%"}
{"Structure (SMILES)": "CO/N=C(\\C(=O)N[C@@H]1C(=O)N2C(C(=O)O)=C(COC(C)=O)CS[C@H]12)c1csc(N)n1", "tested on": "Escherichia coli", "assay": "microbial killing", "test system": "ATCC 8739, ATCC8739", "endpoint": "MBC", "value": "1 µM"}
{"Structure (SMILES)": "CN1C(=O)/C(=N\\Nc2ncc(-c3cc4ccccc4oc3=O)s2)c2cc(Cl)ccc21", "tested on": "Staphylococcus aureus", "assay": "microbial growth, broth dilution", "test system": "ATCC43300 MRSA", "endpoint": "MIC", "value": "1.3 µg/mL"}
